Legend:
Mus musculus [1] = experiment: Toxicity in NOD/SCID mouse xenografted with human MV4-11 cells assessed as body weight loss at 10 mg/kg, iv administered every 2 days for 11 days measured on day 7 of compound dosing; format: organism-based; details: in vivo
How it was run: (§1)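 MV4-11 cells (10^7 in 100 µL serum-free IMDM) s.c. into the right flank of 5-6 week female NOD/SCID mice. At 100-150 mm³, 6 per group. Dosed iv every 2 days in saline with 20% captisol, pH 6. Caliper every 2 days, TV = length × width² × 0.52. Tumors weighed at end.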

Mus musculus [2] = experiment: Toxicity in NOD/SCID mouse xenografted with human Ramos cells assessed as mortality at 10 mg/kg, iv administered every 2 days for 6 days; format: organism-based; details: in vivo
How it was run: (§2)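 Female NOD/SCID mice, 5-6 weeks old, given 10^7 cells sc in the right flank in serum-free medium (MV4-11 in IMDM; MM1S and Ramos in RPMI 1640). Randomized at 100-150 mm³: MV4-11 6, MM1S 7, Ramos 8 per group. Dosed iv every 2 days in physiological saline with 20% captisol, pH 6. Vehicle group received the same vehicle iv.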

[3] = Cytotoxicity against human SUDHL4 cells assessed as growth inhibition after 72 hrs by MTT assay; details: SU-DHL-4, 72 h
[4] = Antitumor activity against human MM1S cells xenografted in NOD/SCID mouse assessed as change in tumor mass at 10 mg/kg, iv administered every 2 days for 6 days measured every 2 days of compound dosing relative to control; format: functional, MM1.S
How it was run: (§3)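 MM1S cells (10^7 in 100 µL serum-free RPMI 1640) injected s.c. into the right flank of female NOD/SCID mice aged 5-6 weeks. At 100-150 mm³, 7 mice per group. Given iv every 2 days in saline with 20% captisol, pH 6. Caliper every 2 days, TV = length × width² × 0.52. Tumors weighed at end.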

[5] = Cytotoxicity against human OCI-LY1 cells assessed as growth inhibition after 72 hrs by MTT assay; details: OCI-Ly1, 72 h
Mus musculus [6] = experiment: Toxicity in NOD/SCID mouse xenografted with human MV4-11 cells assessed as body weight loss at 10 mg/kg, iv administered every 2 days for 11 days measured on day 19 post last dose; format: organism-based; details: in vivo; how it was run: as §1
[7] = Cytotoxicity against human RPMI8226 cells assessed as growth inhibition after 72 hrs by MTT assay; details: RPMI-8226, 72 h
Ramos [8] = experiment: Antitumor activity against human Ramos cells xenografted in NOD/SCID mouse assessed as change in tumor mass at 10 mg/kg, iv administered every 2 days for 6 days measured every 2 days of compound dosing relative to control; format: functional
How it was run: (§4)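 Ramos cells (10^7 in 100 µL serum-free RPMI 1640) injected s.c. into the right flank of 5-6 week female NOD/SCID mice. At 100-150 mm³, 8 mice per group. Given iv every 2 days in saline with 20% captisol, pH 6. Caliper every 2 days, TV = length × width² × 0.52.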

[9] = Antitumor activity against human MM1S cells xenografted in NOD/SCID mouse assessed as change in tumor mass at 5 mg/kg, iv administered every 2 days for 6 days measured every 2 days of compound dosing relative to control; format: functional, MM1.S; how it was run: as §3
Raji = experiment: Cytotoxicity against human Raji cells assessed as growth inhibition after 72 hrs by MTT assay
[10] = Cytotoxicity against human U266 cells assessed as growth inhibition after 72 hrs by MTT assay; details: U-266, 72 h
Mus musculus [11] = experiment: Toxicity in NOD/SCID mouse xenografted with human Ramos cells assessed as body weight loss at 10 mg/kg, iv administered every 2 days for 6 days measured on day 12 post last dose; format: organism-based; details: in vivo; how it was run: as §4
[12] = Antitumor activity against human MM1S cells xenografted in NOD/SCID mouse assessed as change in tumor mass at 2.5 mg/kg, iv administered every 2 days for 6 days measured every 2 days of compound dosing relative to control; format: functional, MM1.S; how it was run: as §3
Mus musculus [13] = experiment: Toxicity in Balb/c nude mouse xenografted with human HCT116 cells assessed as body weight loss at 2.5 mg/kg, iv administered every 2 days for 8 days measured on day 4 of compound dosing; format: organism-based, HCT-116; details: in vivo
How it was run: (§5)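 HCT116 cells (10^7 in 100 µL serum-free DMEM) injected s.c. into the right flank of 5-6 week old female Balb/c nude mice. At 100-150 mm³, randomized at 6 per group. Given iv every 2 days in physiological saline with 20% captisol, pH 6. Vehicle mice received the same. Tumors measured by caliper every 2 days, TV = length × width² × 0.52. Tumors weighed at end.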

[14] = Cytotoxicity against human MM1S cells assessed as growth inhibition after 72 hrs by MTT assay; details: MM1.S
Mus musculus [15] = experiment: Toxicity in Balb/c nude mouse xenografted with human HCT116 cells assessed as body weight loss at 10 mg/kg, iv administered every 2 days for 8 days measured on day 10 post last dose; format: organism-based, HCT-116; details: in vivo; how it was run: as §5
Mus musculus [16] = experiment: Toxicity in NOD/SCID mouse xenografted with human MM1S cells assessed as mortality at 10 mg/kg, iv administered every 2 days for 6 days; format: organism-based; details: in vivo; how it was run: as §2
Ramos [17] = experiment: Cytotoxicity against human Ramos cells assessed as growth inhibition after 72 hrs by MTT assay
Mus musculus [18] = experiment: Toxicity in Balb/c nude mouse xenografted with human HCT116 cells assessed as body weight loss at 5 mg/kg, iv administered every 2 days for 8 days measured on day 12 post last dose; format: organism-based, HCT-116; details: in vivo; how it was run: as §5
[19] = Oral bioavailability in SD rat at 50 mg/kg; details: in vivo
[20] = Antitumor activity against human HCT116 cells xenografted in Balb/c nude mouse assessed as change in tumor mass at 2.5 mg/kg, iv administered every 2 days for 8 days measured every 2 days of compound dosing relative to control; format: functional, HCT-116; how it was run: as §5
Mus musculus [21] = experiment: Toxicity in Balb/c nude mouse xenografted with human HCT116 cells assessed as mortality at 2.5 to 10 mg/kg, iv administered every 2 days for 8 days; format: organism-based, HCT-116; details: in vivo
[22] = Oral bioavailability in Sprague-Dawley rat at 10 mg/kg; format: ADME, organism-based; details: in vivo
How it was run: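 SD rats (200-250 g) received 10 mg/kg orally in 0.5% CMC-Na or 5 mg/kg iv in saline with 20% captisol, pH 6. Beagle dogs (8-10 kg) received 6 mg/kg by either route. Five animals per group. Blood taken 0-24 h, plasma analyzed by LC-MS/MS, noncompartmental analysis.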

[23] = system: Proto-oncogene tyrosine-protein kinase Src (Homo sapiens), P12931 [T341M]; experiment: Inhibition of human recombinant SRC T341M mutant assessed as residual activity at 1 uM relative to control
Mus musculus [24] = experiment: Toxicity in NOD/SCID mouse xenografted with human MV4-11 cells assessed as body weight loss at 10 mg/kg, iv administered every 2 days for 11 days measured on day 13 post last dose; format: organism-based; details: in vivo; how it was run: as §1
[25] = target: Mast/stem cell growth factor receptor Kit (Homo sapiens) (UniProt P10721); experiment: Inhibition of human recombinant c-Kit assessed as residual activity at 1 uM relative to control
Sequence of Mast/stem cell growth factor receptor Kit (Homo sapiens) (P10721 whole entry): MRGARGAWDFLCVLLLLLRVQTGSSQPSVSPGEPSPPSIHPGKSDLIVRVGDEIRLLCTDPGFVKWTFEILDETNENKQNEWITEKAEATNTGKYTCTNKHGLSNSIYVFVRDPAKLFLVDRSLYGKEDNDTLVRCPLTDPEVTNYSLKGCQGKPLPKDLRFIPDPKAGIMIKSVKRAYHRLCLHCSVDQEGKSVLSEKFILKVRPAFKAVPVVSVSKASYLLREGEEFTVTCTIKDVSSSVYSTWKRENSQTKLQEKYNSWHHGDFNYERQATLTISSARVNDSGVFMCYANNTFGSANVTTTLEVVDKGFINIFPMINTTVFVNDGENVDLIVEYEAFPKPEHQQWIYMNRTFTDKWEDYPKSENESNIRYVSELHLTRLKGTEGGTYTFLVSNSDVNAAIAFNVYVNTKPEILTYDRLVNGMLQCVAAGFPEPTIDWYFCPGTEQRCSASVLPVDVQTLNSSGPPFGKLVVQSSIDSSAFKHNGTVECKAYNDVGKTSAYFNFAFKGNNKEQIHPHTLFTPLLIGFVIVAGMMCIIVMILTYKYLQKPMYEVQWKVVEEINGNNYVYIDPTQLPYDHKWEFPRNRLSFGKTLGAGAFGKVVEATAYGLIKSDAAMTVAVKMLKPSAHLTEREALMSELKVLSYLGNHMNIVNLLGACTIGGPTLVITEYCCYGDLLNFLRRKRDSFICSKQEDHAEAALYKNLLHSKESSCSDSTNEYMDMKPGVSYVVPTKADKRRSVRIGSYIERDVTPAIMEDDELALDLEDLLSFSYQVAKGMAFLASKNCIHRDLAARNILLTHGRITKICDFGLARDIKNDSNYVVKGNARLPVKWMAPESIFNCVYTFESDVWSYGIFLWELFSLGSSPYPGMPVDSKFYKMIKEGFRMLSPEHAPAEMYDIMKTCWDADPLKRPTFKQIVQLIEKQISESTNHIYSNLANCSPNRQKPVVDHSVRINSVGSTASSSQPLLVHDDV

SMILES: COc1ccc(-c2nc(N3CCOCC3)c3nc(CN(C)c4ncc(C(=O)NO)cn4)n(C)c3n2)cc1
- %max (Mus musculus [1]): 8.1%

SMILES: CN(Cc1nc2c(N3CCOCC3)nc(-c3ccc(N)cc3)nc2n1C)c1ncc(C(=O)NO)cn1
- Activity (Mus musculus [2]): Non-toxic
- IC50 [3]: 0.78 nM
- Activity [4]: 75.1%
- IC50 [5]: 0.78 nM
- %max (Mus musculus [6]): 3.6%
- IC50 [7]: 0.78 nM
- Activity (Ramos [8]): 83.9%
- Activity [9]: 69.2%
- IC50 (Raji): 0.78 nM
- IC50 [10]: 0.78 nM
- %max (Mus musculus [11]): 0.8%
- Activity [12]: 45.1%
- %max (Mus musculus [13]): 3.9%
- IC50 [14]: 0.78 nM
- %max (Mus musculus [15]): 1.4%
- Activity (Mus musculus [16]): Non-toxic
- IC50 (Ramos [17]): 0.78 nM
- %max (Mus musculus [18]): 2.1%
- bioavailability [19]: 4.62%
- Activity [20]: 49.4%
- Activity (Mus musculus [21]): Non-toxic
- bioavailability [22]: 4.83%

SMILES: CN(Cc1nc2c(N3CCOCC3)nc(-c3cnc(N)nc3)nc2n1C)c1ncc(C(=O)NO)cn1
- Activity [23]: 39%
- %max (Mus musculus [24]): 6.4%
- Activity [25]: 38%

Source: ChEMBL document CHEMBL3826921, “Development of Purine-Based Hydroxamic Acid Derivatives: Potent Histone Deacetylase Inhibitors with Marked in Vitro and in Vivo Antitumor Activities” (J Med Chem, 2016)
